Data on 5 compounds can be found in ChEMBL document CHEMBL4052819 (2017).

SMILES strings stand for the structures. In brackets after ≈: the same amount, converted by molar mass. Non-standard residues stand in square brackets, D forms with d. Residues, ends and D or L forms follow the SMILES beside them. *: point of attachment. Heptanoyl = CCCCCCC(=O)*; Dab = NCC[C@H](N)C(=O)O; Bz = O=C(c1ccccc1)*

For assay [1], the system named is Acinetobacter baumannii. The assay can be described thus: Antibacterial activity against Acinetobacter baumannii ATCC 19606 after 18 to 20 hrs by broth microdilution method. It is filed as functional. To be noted: ATCC 19606 = CIP 70.34 = JCM 6841. (In general: In broth dilution the organism is exposed to a series of concentrations in liquid medium.)
Assay [2] deals with Escherichia coli. The assay can be described thus: Antibacterial activity against Escherichia coli ATCC 25922 after 18 to 20 hrs by broth microdilution method. It counts as functional. A digest of the protocol:
(§1)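 Broth microdilution in tryptic soy broth: 2-fold dilutions mixed 1:1 with ~1.5 × 10^5 CFU/mL inoculum, final 0.5–32 μg/mL; 37 °C, 18–20 h. MIC taken as lowest concentration giving no visible growth. At least three independent experiments, one replicate each.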

The subject of assay [3] is Klebsiella pneumoniae. Put plainly: Antibacterial activity against Klebsiella pneumoniae ATCC 13883 after 18 to 20 hrs by broth microdilution method. It counts as functional.
Assay [4] deals with Pseudomonas aeruginosa. Put plainly: Antibacterial activity against Pseudomonas aeruginosa ATCC 27853 after 18 to 20 hrs by broth microdilution method. It counts as functional. A digest of the protocol: as §1
The subject of assay [5] is Enterococcus faecium. Put plainly: Antibacterial activity against Enterococcus faecium ATCC 19434 after 18 to 20 hrs by broth microdilution method. It is filed as functional. A digest of the protocol: as §1
The test system of assay [6] is Staphylococcus aureus. The assay can be described thus: Antibacterial activity against Staphylococcus aureus ATCC 29213 after 18 to 20 hrs by broth microdilution method. It is filed as functional. A digest of the protocol:
as §1

Assay [7] concerns Staphylococcus aureus. The assay can be described thus: Antibacterial activity against methicillin-resistant Staphylococcus aureus ATCC 43300 after 18 to 20 hrs by broth microdilution method. It counts as functional. A digest of the protocol: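 Broth microdilution in tryptic soy broth: 2-fold dilutions mixed 1:1 with ~1.5 × 10^5 CFU/mL bacterial suspension in TSB, final 0.5–32 μg/mL, 37 °C for 18–20 h. MIC = lowest concentration with no visible growth. At least three independent experiments, one replicate each.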

Assay [8] has as its system Acinetobacter baumannii. The assay can be described thus: Potentiation of rifampicin-mediated antibacterial activity against Acinetobacter baumannii ATCC 19606 assessed as rifampicin MIC at 2 ug/ml by checkerboard method (reference value: 16 ug/ml). It is filed as functional. The note with it: ATCC 19606 = CIP 70.34 = JCM 6841.
Assay [9] has as its system Acinetobacter baumannii. Put plainly: Potentiation of rifampicin-mediated antibacterial activity against Acinetobacter baumannii ATCC 19606 assessed as decrease in rifampicin MIC at 4 ug/ml by checkerboard method relative to control. It is filed as functional, ATCC 19606 = CIP 70.34 = JCM 6841.
In assay [10] the test system is Klebsiella pneumoniae. Put plainly: Potentiation of rifampicin-mediated antibacterial activity against Klebsiella pneumoniae ATCC 13883 assessed as rifampicin MIC at 2 ug/ml by checkerboard method (reference value: 16 ug/ml). It counts as functional.
In assay [11] the test system is Klebsiella pneumoniae. Put plainly: Potentiation of rifampicin-mediated antibacterial activity against Klebsiella pneumoniae ATCC 13883 assessed as decrease in rifampicin MIC at 2 ug/ml by checkerboard method relative to control. It counts as functional.

For orientation: MIC means the lowest concentration found to suppress growth. Take `CCCCCCCC(=O)N[C@H](CCCN)C(=O)N[C@H](C(=O)N[C@@H](CCCN)C(=O)N[C@@H](Cc1ccccc1)C(=O)N[C@@H](CC(C)C)C(=O)N[C@@H](CCCN)C(=O)N[C@H](C(=O)N[C@@H](CC(C)C)C(=O)N[C@@H](CO)C(N)=O)C(C)C)[C@@H](C)CC`: the MIC in assay [1] was 32 µg/mL (≈ 27.6 µM); in assay [2], 32 µg/mL (≈ 27.6 µM); in [3] it was over 32 µg/mL; in [4] it was 16 µg/mL (≈ 13.8 µM); in assay [5], over 32 µg/mL; in assay [6], over 32 µg/mL. Moreover, the MIC is 32 µg/mL (≈ 27.6 µM) in assay [7], 0.0625 µg/mL in [8] and 0.0313 to 0.0625 µg/mL in assay [10]. Also, the “fold change (FC)” value in assay [9] is 512 - 1024; in [11] it was 1024 - 2048.

On to `CCCCCCC(=O)N[C@@H](CCN)C(=O)N[C@@H](Cc1ccccc1)C(=O)N[C@@H](CCN)C(=O)N[C@H](Cc1ccccc1)C(=O)N[C@@H](CC(C)C)C(=O)N[C@@H](CCN)C(=O)N[C@@H](C(=O)N[C@@H](CC(C)C)C(=O)N[C@@H](CO)C(N)=O)C(C)C` (Heptanoyl-[Dab]F[Dab][dF]L[Dab][dV]LS-NH2), for which the MIC in assay [1] was 32 µg/mL (≈ 28.2 µM); in assay [2], 1 to 4 µg/mL (≈ 0.88 to 3.52 µM); in [3], 8 µg/mL (≈ 7.04 µM); in assay [4] it was 2 to 4 µg/mL (≈ 1.76 to 3.52 µM); in assay [5], over 32 µg/mL; in assay [6], at least 32 µg/mL. Moreover, the MIC in assay [7] came out at 32 µg/mL (≈ 28.2 µM).

As to `CCCCCCC(=O)N[C@@H](CCN)C(=O)N[C@H](C(=O)N[C@@H](CCN)C(=O)N[C@H](Cc1ccccc1)C(=O)N[C@@H](CC(C)C)C(=O)N[C@@H](CCN)C(=O)N[C@@H](C(=O)N[C@@H](CC(C)C)C(=O)N[C@@H](CO)C(N)=O)C(C)C)[C@@H](C)CC` (Heptanoyl-[Dab]I[Dab][dF]L[Dab][dV]LS-NH2), the MIC was over 32 µg/mL in assay [1]; 4 µg/mL (≈ 3.63 µM) in assay [2]; 32 µg/mL (≈ 29 µM) in assay [3]; 4 µg/mL (≈ 3.63 µM) in assay [4]; over 32 µg/mL in assay [5]; over 32 µg/mL in [6]. Besides, the figures for the MIC in assay [7], in [8] and in assay [10] were over 32 µg/mL, 0.0078 µg/mL and 0.0039 µg/mL, respectively. The “fold change (FC)” value in assay [9] was 4096; in assay [11], “>=8192”.

Regarding `CCCCCCC(=O)N[C@@H](CCN)C(=O)N[C@H](C(=O)N[C@@H](CCN)C(=O)N[C@H](Cc1ccccc1)C(=O)N[C@@H](CC(C)C)C(=O)N[C@@H](CCN)C(=O)N[C@@H](C(=O)N[C@@H](CC(C)C)C(=O)N[C@@H](CO)C(N)=O)C(C)C)C(C)C` (Heptanoyl-[Dab]V[Dab][dF]L[Dab][dV]LS-NH2), the MIC in assay [1] is over 32 µg/mL; in assay [2], 16 µg/mL (≈ 14.7 µM); in [3] it was over 32 µg/mL; in assay [4], 16 µg/mL (≈ 14.7 µM); in [5] it was over 32 µg/mL; in assay [6] it was over 32 µg/mL. Moreover, the MIC in [7] is over 32 µg/mL; in assay [8] it was 0.125 µg/mL; in assay [10], 0.0156 µg/mL. For the same compound, the figures for the “fold change (FC)” value in assay [9] and in assay [11] were 256 - 512 and 4096, respectively.

`CC[C@H](C)[C@H](NC(=O)[C@H](CCN)NC(=O)c1ccccc1)C(=O)N[C@@H](CCN)C(=O)N[C@H](Cc1ccccc1)C(=O)N[C@@H](CC(C)C)C(=O)N[C@@H](CCN)C(=O)N[C@@H](C(=O)N[C@@H](CC(C)C)C(=O)N[C@@H](CO)C(N)=O)C(C)C` (Bz-[Dab]I[Dab][dF]L[Dab][dV]LS-NH2): the MIC in assay [1] is over 32 µg/mL; in assay [2], 16 to 32 µg/mL (≈ 14.6 to 29.2 µM); in assay [3], over 32 µg/mL; in [4], 8 to 32 µg/mL (≈ 7.31 to 29.2 µM); in [5], over 32 µg/mL; in assay [6], over 32 µg/mL. The results for the MIC in [7], in assay [8] and in assay [10] were over 32 µg/mL, 0.0312 µg/mL and 0.0078 µg/mL, respectively. Besides, the “fold change (FC)” value is reported as 2048 - 4096 in assay [9] and 4096 - 8192 in assay [11].
